# Screening results deposited in PubChem by several laboratories.
# Only some compounds are listed: those with a hit (about 2.1% of all), similar ones and a draw of the others.
# CRFR2-BP ag = agonists of human CRF-binding protein/CRF-R2 receptor complex; HEK293 CRF-R2/CRF-BP, calcium dye fluorescence (FLIPR); percent of saturating CRF peptide response; activation, % at 13.2 µM; hit rate 0.46% among 350,000; AID 588473;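 active means activation of at least 50%, plus an integration ratio under a set limit after plate pattern correction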
# CRFR2-BP antag = CRF-BP/CRF-R2 complex antagonism; HEK293 CRF-R2/CRF-BP, CRF-induced calcium fluorescence; inhibition, % at 11.8 µM; hit rate 0.59% among 350,000;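 active means inhibition of the ligand-induced calcium signal above about 50% at the single tested concentration, limit read from the data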
# TRPN1 ag = zebrafish TRPN1 (NompC) channel agonism; HEK293 zebrafish TRPN1-YFP, Fluo-8 calcium fluorescence; 100% = response to 87 µM carbachol; activation, % at 3 µM; hit rate 0.18% among 220,000; AID 1424;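 active means activation above its plate's cutoff, the mean activation of test wells on that plate plus 3 SD, cut at about 19% in these data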
#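 System: zebrafish TRPN1-YFP in HEK293 cells / Dosing: 3 µM single point / Timing: dye loading 1 h at 37 °C, then 30 min room temperature / Signal: Fluo-8 calcium fluorescence, excitation 470-495 nm, emission 515-575 nm / Read-out basis: percent activation from peak over basal fluorescence ratio, control-normalized / Control set: high carbachol 87 µM, low DMSO alone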
# TRPML3 ag = activates the human TRPML3 channel | HEK293 TRPML3-YFP, Fluo-8 calcium fluorescence; 100% = the carbachol control signal | activation, % at 3 µM | Q8TDD5 | hit rate 0.29% among 220,000 | AID 1448;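 active means activation above its plate's cutoff, the mean activation of the plate's test wells plus 3 SD, cut at about 12% in these data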
# Target sequence (Q8TDD5 whole entry, looked up): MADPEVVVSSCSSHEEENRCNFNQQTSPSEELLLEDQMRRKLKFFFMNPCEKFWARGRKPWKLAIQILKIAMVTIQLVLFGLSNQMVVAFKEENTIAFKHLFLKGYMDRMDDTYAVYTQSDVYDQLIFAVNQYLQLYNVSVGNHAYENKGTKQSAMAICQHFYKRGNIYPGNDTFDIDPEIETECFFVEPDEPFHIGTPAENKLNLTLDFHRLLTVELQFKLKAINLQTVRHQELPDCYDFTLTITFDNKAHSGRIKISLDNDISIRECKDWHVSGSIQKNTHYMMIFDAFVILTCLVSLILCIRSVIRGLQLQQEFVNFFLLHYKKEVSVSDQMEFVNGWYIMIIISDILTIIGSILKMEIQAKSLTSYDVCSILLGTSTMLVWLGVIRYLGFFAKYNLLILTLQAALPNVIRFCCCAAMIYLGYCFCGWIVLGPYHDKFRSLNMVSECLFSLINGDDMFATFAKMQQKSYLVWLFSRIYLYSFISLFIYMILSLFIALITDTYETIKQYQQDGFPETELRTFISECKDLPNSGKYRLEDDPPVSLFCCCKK
#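 Material: HEK293 cells stably carrying human TRPML3-YFP; compound dosing: single dose, 3 µM final nominal compound, 0.3% DMSO final; incubation: 1-h 37 °C dye load, 5-s basal, 120-s post-compound reads; technique: Fluo-8 intracellular calcium fluorescence, excitation 470-495 nm, emission 515-575 nm; read-out basis: percent activation from peak-to-basal fluorescence ratio, scaled between DMSO and carbachol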
# IMP-1 inhibitor = inhibitors of Pseudomonas aeruginosa IMP-1 metallo-beta-lactamase | purified IMP-1, nitrocefin hydrolysis, epi-absorbance fluorescence | AID 1556 | inhibition, % at 5.6 µM | hit rate 0.45% among 290,000;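 active means inhibition above the mean plus 3 SD of all compounds in the same screening run, cut at about 4.5% in these data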
#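 assay system = purified recombinant IMP-1 metallo-beta-lactamase enzyme | schedule = 15 min preincubation plus 25 min reaction at 25 °C | signal = Epi-absorbance fluorescence, 480 nm excitation, 530 nm emission | read-out basis = percent inhibition from optical density relative to buffer-blank wells | controls = IMP-1 with DMSO as 0%, enzyme-free DMSO as 100%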
# VIM-2 inh = inhibitors of Pseudomonas aeruginosa VIM-2 metallo-beta-lactamase | purified VIM-2, nitrocefin hydrolysis, epi-absorbance fluorescence | inhibition, % at 5.6 µM | hit rate 0.89% among 290,000;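 active means inhibition above the mean of all tested compounds plus 3 SD, cutoff set per screening run, cut at about 7.5% in these data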;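 further: red hydrolysis product quenches plate fluorescence so inhibitors raise well fluorescence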
# Numbers stand for hits; i = inactive; nt = not tested or not shown.
SMILES,CRFR2-BP ag,CRFR2-BP antag,TRPN1 ag,TRPML3 ag,IMP-1 inhibitor,VIM-2 inh
CC(=O)C1=C(O)C(=O)N(CC#N)C1c1cccs1 (centres undefined),i,i,i,i,6.2,i
CCN(CC)c1ccc(/C=c2\sc3nnc(-c4ccccc4Cl)n3c2=O)cc1,112.5,i,i,i,i,i
Cc1ccc(NC(=O)CSc2nc3ccccc3nc2N2CCOCC2)cc1,i,i,nt,nt,i,i
COc1ccc(CCNC(N)=S)cc1OC,i,63,i,i,i,i
CNc1ccc(Br)cc(C(=O)/C=C/c2ccc3c(c2)OCO3)c1=O,i,i,i,i,9.2,i
COc1ccc2nc(N=NC3=C(O)CC(C)(C)CC3=O)sc2c1,i,50,i,i,i,i
CCOC(=O)c1c(C(F)(F)C(F)(F)C(F)(F)C(F)(F)F)n[nH]c1C,i,54.2,i,i,i,i
Cc1ccc(/C=C2/SC(=O)NC2=S)o1,i,i,i,i,5.3,i
CCN1CCN(C(=O)c2ccc3c(c2)N(Cc2ccc(C)cc2)CCS3)CC1,i,i,nt,nt,i,i
COc1ccccc1OCC(=O)OC/C(O)=C(\C#N)c1nc2ccccc2[nH]1,i,i,i,i,i,11
O=C(Nc1ccccc1)c1ccccc1OCc1cccc([N+](=O)[O-])c1,i,53,i,i,i,i
CCOC(=O)c1cnc2ccc(OCC)cc2c1NCCN1CCOCC1,i,i,i,i,i,i
O=C(O)c1cccc(Nc2cc(Cl)c3nonc3c2[N+](=O)[O-])c1,i,i,i,i,i,i
CC(=O)c1cc(NC(=O)c2ccc(Cl)cc2)c(=O)oc1/C=C/N(C)C,79,i,i,i,i,i
CC(C)(C)n1nnnc1C(c1ccc(Cl)cc1)N(Cc1cccnc1)Cc1ccco1 (centres undefined),i,59,i,i,i,i
CSc1ccccc1NC(=O)c1cc(CC(C)C)on1,i,63,i,i,i,i
CCCCNC(=O)c1oc2ccc(S(=O)(=O)N3CCCC3)cc2c1C,i,i,nt,nt,5.9,i
N#Cc1c(NC(=O)CSc2ncnc3sccc23)oc(-c2ccco2)c1-c1ccco1,i,i,i,i,7.0,i
CCOC(=O)C1=C(COC(=O)C(CC)c2ccccc2)NC(=O)NC1C (centres undefined),i,i,nt,nt,nt,nt
CCCCn1c(N)c(N(CCC(C)C)C(=O)c2cc(S(=O)(=O)N3CCOCC3)ccc2F)c(=O)[nH]c1=O,i,i,nt,nt,nt,nt
CC1(C(=O)O)CCC(C(=O)NNC(=O)c2ccccc2O)C1(C)C (centres undefined),i,i,nt,nt,i,i
Cc1cc(=O)[nH]c(SCC(=O)Nc2ccc(Br)cc2)c1C#N,67,63,i,i,i,i
Cc1ccc(-n2nnnc2C(Cl)(Cl)c2nnnn2-c2ccc(C)cc2)cc1,72,i,i,i,i,i
COc1ccccc1N1CCN(C(=O)C(C)CS(=O)(=O)c2ccc3c(c2)NC(=O)CS3)CC1 (centres undefined),i,i,nt,nt,11,i
Cc1ccc(S(=O)(=O)N(C)C[C@H]2Oc3cc(C#Cc4ccccc4)ccc3S(=O)(=O)N([C@H](C)CO)C[C@@H]2C)cc1,i,i,nt,nt,nt,nt
SMILES,CRFR2-BP ag,CRFR2-BP antag,TRPN1 ag,TRPML3 ag,IMP-1 inhibitor,VIM-2 inh
S=C(NC1CCCC1)N1CCOCC1,i,i,i,i,i,i
COc1ccc(OC)c(NC(=O)COC(=O)COc2ccc(Nc3ccccc3)cc2)c1,i,i,nt,nt,nt,nt
O=c1[nH]cccc1-c1nc2ccccc2n1Cc1cccc(F)c1,i,i,nt,nt,i,i
CCOc1ccc(CNC(=O)Cn2c(=O)c3cccn3c3ccccc32)cc1,i,i,nt,nt,6.2,i
O=C(CSc1nnc(NC(=O)c2ccccc2)s1)NCC1CCCO1 (centres undefined),i,i,nt,nt,i,11
CNC(=O)c1cc(Oc2ccc(NC(=O)Nc3ccc(Cl)c(C(F)(F)F)c3)cc2)ccn1,i,i,nt,nt,nt,nt
Cc1ccc(NC(=O)c2c3c(nc4ccccc24)CCC3)cc1,i,i,i,i,i,i
CCC(C(=O)NCCN1CCOCC1)n1c2ccccc2c2nc(=O)cc(C)n21 (centres undefined),i,51.5,nt,nt,i,i
O=C(CN1C(=O)C2C3CC(C(Br)C3Br)C2C1=O)N1CCN(Cc2ccccc2)CC1 (centres undefined),i,i,26.8,i,i,i
CCN=C1S/C(=C\c2ccc(N3CCOCC3)cc2C)C(=O)N1CC,i,i,i,i,i,i
O=C(c1cc2ccccc2o1)N1CCN=C1SCc1cccnc1,i,i,i,i,i,9.4
O=C(O)CC/C(=C\c1ccc2c(c1)OCO2)c1nc2ccccc2s1,i,i,nt,nt,i,11.0
CN(C)c1cc[n+](CC(=O)c2ccc(-c3ccccc3)cc2)cc1,i,i,i,i,i,i
CCC(NS(=O)(=O)c1ccc(C)cc1)C(=O)N1CCN(c2ccccn2)CC1 (centres undefined),i,i,i,i,4.5,i
COc1cc(C)nc(N(Cc2ccccc2)S(=O)(=O)c2ccccc2)n1,i,i,i,i,i,i
O=[N+]([O-])c1ccc(O)c(P(=O)(c2ccccc2)c2ccccc2)c1,i,i,nt,nt,i,i
Fc1ccc(Nc2cccc3nccnc23)cc1,i,i,i,i,i,i
C=CCN1C(=NC(=O)COc2ccc(Cl)cc2)SC2CS(=O)(=O)CC21 (centres undefined),i,i,nt,nt,i,i
O=C(CSc1nnnn1-c1ccc2c(c1)OCO2)NCc1ccccc1,i,i,i,i,i,i
CCN(CC)c1ccc(/C=C2/C(=O)c3ccc(C(=O)O)cc3C2=O)cc1,215,i,35,19,i,i
C[C@@H](NC(=O)[C@@H]1Cc2ccccc2CN1C(=O)OC(C)(C)C)C(=O)NCC1CCCO1 (some centres undefined),i,i,nt,nt,i,i
Cc1ccc(OCC(=O)N2CCCCC2C)c([N+](=O)[O-])n1 (centres undefined),i,i,nt,nt,nt,nt
NNC(=O)C1CC(O)CN1S(=O)(=O)c1ccc2ccccc2c1 (centres undefined),i,i,nt,nt,nt,nt
CCn1c2ccccc2c2nnc(SCC(=O)N3CC(C)OC(C)C3)nc21 (centres undefined),i,i,i,i,i,8.3
CCCCCCCCSC1=CC(=O)C(OC)=C(OC)C1=O,i,i,nt,nt,nt,nt
